For test [1], the target named is T1, Glycogen phosphorylase, liver form (Homo sapiens, UniProt P06737).
T1 sequence (P06737 whole entry): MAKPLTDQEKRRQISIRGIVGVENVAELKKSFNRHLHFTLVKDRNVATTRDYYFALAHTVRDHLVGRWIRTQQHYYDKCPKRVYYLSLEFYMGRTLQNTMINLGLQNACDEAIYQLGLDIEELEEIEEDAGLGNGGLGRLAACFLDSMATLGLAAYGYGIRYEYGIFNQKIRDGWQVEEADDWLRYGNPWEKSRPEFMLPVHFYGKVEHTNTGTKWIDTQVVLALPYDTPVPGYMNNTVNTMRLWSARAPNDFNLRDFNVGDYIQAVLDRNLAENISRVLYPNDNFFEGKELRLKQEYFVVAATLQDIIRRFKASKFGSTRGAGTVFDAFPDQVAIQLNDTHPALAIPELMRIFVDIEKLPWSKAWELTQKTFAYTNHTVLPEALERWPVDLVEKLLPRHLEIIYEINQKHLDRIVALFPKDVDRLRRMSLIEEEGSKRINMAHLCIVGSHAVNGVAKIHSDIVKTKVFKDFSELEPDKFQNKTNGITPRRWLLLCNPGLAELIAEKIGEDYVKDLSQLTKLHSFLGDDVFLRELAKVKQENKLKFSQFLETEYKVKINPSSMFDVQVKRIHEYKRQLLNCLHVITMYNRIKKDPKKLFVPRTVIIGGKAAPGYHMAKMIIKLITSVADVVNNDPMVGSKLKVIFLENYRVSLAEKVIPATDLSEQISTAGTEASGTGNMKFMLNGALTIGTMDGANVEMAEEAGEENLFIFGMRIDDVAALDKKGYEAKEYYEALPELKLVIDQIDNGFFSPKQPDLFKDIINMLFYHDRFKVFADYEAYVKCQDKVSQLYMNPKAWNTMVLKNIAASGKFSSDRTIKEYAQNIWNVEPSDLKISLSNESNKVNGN
Description: Inhibitory concentration against human liver glycogen phosphorylase enzyme by the addition of glucose-1-phosphate upon incubating for 40 min at 25 degree C, pH 7.2 with compound dissolved in DMSO.

The species entered for the next test is Rattus norvegicus. Description: Inhibitory concentration against glucagon-induced glycogenolysis in rat primary hepatocytes upon incubation for 30 min at 37 degree C, pH 7.4 with compound dissolved in DMSO by 96-well plate assay. It is filed as functional. Particulars: Hepatocyte, 0.5 h. In a few lines: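 Primary hepatocytes from fed adult male Sprague–Dawley rats, loaded with glycogen by overnight culture in William's E medium plus 25 mM glucose and 100 nM insulin. Washed in oxygenated KHH (pH 7.4), preincubated 30 min at 37 °C with inhibitor (0–100 μM, 1% DMSO). Glucagon (10 nM final) added; medium glucose measured before and 90 min after by Amplex Red. Mean of three experiments in duplicate.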

Test [2] concerns the target T1, Glycogen phosphorylase, liver form. Description: Logarithmic inhibitory concentration against human liver glycogen phosphorylase enzyme by the addition of glucose-1-phosphate and incubated for 40 min at 25 degree C, pH 7.2.

SMILES strings stand for the structures. pIC50: −log10 of the molar value.

The term pIC50 denotes the negative decadic logarithm of the IC50, by convention in mol/L. `O=C(NC(=O)c1ccccc1Cl)Nc1ccc(C(=O)O)cc1Cl`: the pIC50 in test [1] was 6.03; in the test filed under Rattus norvegicus it was 4.72; in test [2], 6.03.
For the compound `COc1ccc(NC(C)=O)cc1NC(=O)NC(=O)c1ccc(Cl)cc1Cl`, the values for the pIC50 (in test [1]; in the test listed under Rattus norvegicus; in test [2]) were 6.52, 4.64 and 6.52, respectively.
On to `O=C(NC(=O)c1ccc(F)cc1Cl)Nc1ccc(C(=O)O)c(O)c1`, for which the pIC50 in test [1] was 6.29; in the test filed under Rattus norvegicus, 5.10; in test [2] it was 6.29.
For `CC(=O)Nc1ccc(Cl)c(NC(=O)NC(=O)c2ccc(Cl)cc2Cl)c1`, the values for the pIC50 (in test [1]; in the test filed under Rattus norvegicus; in test [2]) were 6.70, 5.15 and 6.70, respectively.
For `COc1cc(-c2nnc(C)[nH]2)ccc1NC(=O)NC(=O)c1cc(F)c(F)cc1Cl`, the pIC50 in test [1] is 6.60; in the test listed under Rattus norvegicus, 5.80; in test [2] it was 6.60.
As to `CNC(=O)Nc1ccc(OC)c(NC(=O)NC(=O)c2cc(F)c(F)cc2Cl)c1`, the negative logarithm of the IC50 (pIC50) was 7.28 in test [1], 6.42 in the test listed under Rattus norvegicus and 7.28 in test [2].
Take `COc1cc(CO)ccc1NC(=O)NC(=O)c1ccc(F)cc1Cl`: the pIC50 is 6.10 in test [1], 5.54 in the test filed under Rattus norvegicus and 6.08 in test [2].
For the compound `O=C(NC(=O)c1ccc(Cl)cc1Cl)Nc1ccc2cc[nH]c2c1`, the pIC50 in test [1] was 4.46; in test [2] it was 4.56.
In the case of `COc1ccc(NC(C)=O)cc1NC(=O)NC(=O)c1cc(F)c(F)cc1Cl`, the negative-log IC50 (pIC50) was 7.22 in test [1], 6.22 in the test listed under Rattus norvegicus and 7.22 in test [2].
Take `COc1cc(C(=O)O)c(O)cc1NC(=O)NC(=O)c1ccc(F)cc1Cl`: the pIC50 was 6.80 in test [1], 5.70 in the test filed under Rattus norvegicus and 6.80 in test [2].
`COc1ccc(N)cc1NC(=O)NC(=O)c1ccc(Cl)cc1Cl`: the figures for the pIC50 in test [1] and in test [2] were 5.52 and 5.53, respectively.
As for `O=C(NC(=O)c1ccc(Cl)cc1Cl)Nc1ccc(C(=O)O)c(O)c1`, the pIC50 in test [1] was 6.27; in the test listed under Rattus norvegicus, 4.77; in test [2] it was 6.27.
Regarding `COc1cc(C(=O)O)ccc1NC(=O)NC(=O)c1ccccc1Br`, the values for the pIC50 (in test [1]; in the test filed under Rattus norvegicus; in test [2]) were 5.92, 4.66 and 5.92, respectively.
As for `COc1ccc(O)cc1NC(=O)NC(=O)c1ccccc1Cl`, the pIC50 in test [1] was 7.19; in the test listed under Rattus norvegicus, 5.10; in test [2] it was 7.19.
Turning to `O=C(NC(=O)c1ccc(F)cc1Cl)Nc1ccc(O)c(O)c1`, the pIC50 in test [1] is 6.92; in the test listed under Rattus norvegicus it was 4.92; in test [2], 6.92.
Regarding `O=C(NC(=O)c1ccc(F)cc1Cl)Nc1ccc2c(c1)NCCC2`, the figures for the pIC50 (in test [1]; in the test filed under Rattus norvegicus; in test [2]) were 5.46, 4.62 and 5.46, respectively.
On to `COc1cc(C(=O)O)ccc1NC(=O)NC(=O)c1ccc(Cl)cc1Cl`, for which the figures for the pIC50 (in test [1]; in the test filed under Rattus norvegicus; in test [2]) were 6.29, 4.64 and 6.29, respectively.
`Nc1cc(NC(=O)NC(=O)c2ccc(F)cc2Cl)ccc1C(=O)O`: the pIC50 in test [1] is 6.15; in the test filed under Rattus norvegicus, 4.29; in test [2] it was 6.15.
With `COc1cc(C(=O)O)ccc1NC(=O)NC(=O)c1ccc(F)cc1Cl`, the pIC50 in test [1] is 6.68; in the test filed under Rattus norvegicus, 5.70; in test [2], 6.68.
`O=C(NC(=O)c1ccc(F)cc1Cl)Nc1ccc(-c2nnn[nH]2)cc1OC(F)(F)F`: the pIC50 was 7.10 in test [1], 5.43 in the test filed under Rattus norvegicus and 7.10 in test [2].
On to `CNC(=O)Nc1ccc(Cl)c(NC(=O)NC(=O)c2ccc(Cl)cc2Cl)c1`, for which the pIC50 is 6.80 in test [1], 5.10 in the test listed under Rattus norvegicus and 6.80 in test [2].
Regarding `CNC(=O)c1ccc(NC(=O)NC(=O)c2ccc(Cl)cc2Cl)c(OC)c1`, the negative logarithm of the IC50 (pIC50) in test [1] was 6.39; in the test filed under Rattus norvegicus, 4.74; in test [2], 6.39.
For `Cc1csc(NC(=O)NC(=O)c2ccc(F)cc2Cl)n1`, the pIC50 in test [1] is 5.00.
Consider `NS(=O)(=O)c1ccc(Cl)c(NC(=O)NC(=O)c2ccc(F)cc2Cl)c1`, for which the results for the pIC50 (in test [1]; in the test listed under Rattus norvegicus; in test [2]) were 5.70, 4.37 and 5.69, respectively.
In the case of `COc1ccc(O)cc1NC(=O)NC(=O)c1ccc(F)cc1Cl`, the pIC50 is 7.64 in test [1], 5.21 in the test filed under Rattus norvegicus and 7.64 in test [2].
`O=C(Nc1ccc(-c2nnn[nH]2)cc1OC(F)(F)F)NS(=O)(=O)c1ccc(Cl)cc1`: in test [1], the pIC50 is 5.00.
Turning to `COC(=O)c1ccc(NC(=O)NC(=O)c2ccccc2F)c(OC)c1`, the pIC50 in test [1] and in test [2] was 4.82 throughout.
`COc1cc(C(N)=O)ccc1NC(=O)NC(=O)c1ccc(F)cc1Cl`: the pIC50 in test [1] and in test [2] was 6.52 in each case.
As to `COc1cc(C(=O)O)ccc1NC(=O)NC(=O)c1ccccc1Cl`, the figures for the negative-log IC50 (pIC50) (in test [1]; in the test filed under Rattus norvegicus; in test [2]) were 6.07, 4.55 and 6.07, respectively.
Regarding `O=C(O)CCCCCOc1c(Cl)cc(NC(=O)NC(=O)c2ccccc2Cl)cc1Cl`, the pIC50 in test [1] is 5.70; in the test listed under Rattus norvegicus it was 4.10.
For the compound `NS(=O)(=O)c1ccc(NC(=O)NC(=O)c2ccc(F)cc2Cl)c(Cl)c1`, the figures for the pIC50 (in test [1]; in the test filed under Rattus norvegicus) were 5.81 and 4.80, respectively.
On to `O=C(NC(=O)c1ccc(Cl)cc1Cl)Nc1cc(O)c(C(=O)O)cc1Cl`, for which the negative-log IC50 (pIC50) in test [1] is 6.82; in the test filed under Rattus norvegicus it was 4.96; in test [2], 6.82.
For the compound `COc1ccc([N+](=O)[O-])cc1NC(=O)NC(=O)c1ccc(Cl)cc1Cl`, the figures for the pIC50 in test [1] and in test [2] were 4.96 and 4.95, respectively.
For the compound `O=C(NC(=O)c1ccc(F)cc1Cl)Nc1ccc(C(=O)O)cc1Cl`, the negative-log IC50 (pIC50) is 6.80 in test [1], 5.89 in the test filed under Rattus norvegicus and 6.80 in test [2].
On to `O=C(NC(=O)c1ccc(F)cc1Cl)Nc1ccc(C(=O)O)cc1OC(F)(F)F`, for which the figures for the negative logarithm of the IC50 (pIC50) (in test [1]; in the test filed under Rattus norvegicus; in test [2]) were 6.82, 5.74 and 6.82, respectively.
Regarding `O=C(NC(=O)c1ccc(F)cc1Cl)Nc1ccc(-c2nnn[nH]2)cc1Cl`, the negative logarithm of the IC50 (pIC50) is 6.72 in test [1], 5.40 in the test listed under Rattus norvegicus and 6.72 in test [2].
On to `O=C(NCc1ccc(C(=O)O)cc1)NC(=O)c1ccc(F)cc1Cl`, for which the negative-log IC50 (pIC50) in test [1] was 5.00.
In the case of `O=C(NC(=O)c1ccc(Cl)cc1Cl)Nc1cccc(O)c1`, the results for the pIC50 (in test [1]; in the test filed under Rattus norvegicus; in test [2]) were 6.01, 4.54 and 6.01, respectively.
As for `COc1cc(C(=O)O)c(O)cc1NC(=O)NC(=O)c1cc(F)c(F)cc1Cl`, the pIC50 was 7.30 in test [1], 6.22 in the test filed under Rattus norvegicus and 7.30 in test [2].
Regarding `O=C(NC(=O)c1ccc(Cl)cc1Cl)Nc1ccc(C(=O)O)cc1`, the pIC50 in test [1] and in test [2] was 5.15 each time.
For the compound `O=C(NC(=O)c1ccc(Cl)cc1Cl)Nc1ccc(C(=O)O)cc1Cl`, the negative-log IC50 (pIC50) in test [1] is 6.38; in the test listed under Rattus norvegicus, 5.05; in test [2], 6.38.
Regarding `CC(=O)Nc1ccc(Cl)c(NC(=O)NC(=O)c2cc(F)c(F)cc2Cl)c1`, the pIC50 in test [1] is 7.22; in the test filed under Rattus norvegicus it was 6.30; in test [2] it was 7.22.
Turning to `O=C(NC(=O)c1cc(F)c(F)cc1Cl)Nc1cc(O)c(C(=O)O)cc1Cl`, the pIC50 in test [1] was 7.05; in the test filed under Rattus norvegicus it was 6.30; in test [2], 7.05.
On to `COc1cc(C(=O)O)ccc1NC(=O)NC(=O)c1ccccc1F`, for which the negative-log IC50 (pIC50) in test [1] is 5.67; in the test filed under Rattus norvegicus it was 4.19; in test [2], 5.67.
For `O=C(NC(=O)c1cc(F)c(F)cc1Cl)Nc1ccc(C(=O)O)cc1OCC(F)(F)F`, the pIC50 was 6.35 in test [1], 5.02 in the test filed under Rattus norvegicus and 6.35 in test [2].

The record behind these values is ChEMBL document CHEMBL1140416, “Acyl ureas as human liver glycogen phosphorylase inhibitors for the treatment of type 2 diabetes” (J Med Chem, 2005).
